Results taken from ChEMBL document CHEMBL4138248, “Discovery of naphtho[1,2-d]oxazole derivatives as potential anti-HCV agents through inducing heme oxygenase-1 expression” (Eur J Med Chem, 2018).
pIC50: −log10 of the molar value. Active and inactive are the calls of the source. The calls are words filed in the database; no cut-off is given here.

Legend:
[1] = Selectivity index, ratio of CC50 for human Ava5 cells to IC50 for HCV; type: toxicity; conditions: read-out: Ratio CC50/IC50
Procedure, shortened: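 SI = CC50/IC50. CC50 comes from 72 h XTT in […] Ava5 cells. IC50 is the concentration giving 50% inhibition of HCV, measured by RT-qPCR after 3 days in Ava5 cells.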

[2] = biological target: T1, Heme oxygenase 1 (Homo sapiens) (UniProt P09601); experiment: Induction of HO-1-mediated IFN-alpha-2 mRNA expression in human Ava5 cells after 3 days by RT-qPCR method; type: cell-based
T1 sequence (whole entry): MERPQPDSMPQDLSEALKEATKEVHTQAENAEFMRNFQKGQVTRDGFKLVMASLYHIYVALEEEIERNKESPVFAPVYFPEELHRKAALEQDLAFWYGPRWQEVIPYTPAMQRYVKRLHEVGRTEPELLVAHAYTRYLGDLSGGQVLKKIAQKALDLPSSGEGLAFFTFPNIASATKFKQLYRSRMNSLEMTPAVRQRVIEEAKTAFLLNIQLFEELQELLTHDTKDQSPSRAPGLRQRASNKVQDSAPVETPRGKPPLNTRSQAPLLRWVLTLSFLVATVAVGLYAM
Procedure, shortened: (§1)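 Ava5 cells were treated for 3 days at the indicated concentrations. Target mRNAs were measured by RT-qPCR with specific primers and normalized to endogenous gapdh. Results are relative to DMSO-treated cells.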

Hepatitis C virus = experiment: Antiviral activity against HCV infected in human Ava5 cells assessed as inhibition of viral RNA replication after 3 days by RT-qPCR method; type: functional, organism-based, Hepacivirus hominis
Procedure, shortened: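 Ava5 cells (Huh-7 hepatoma cells carrying an HCV replicon, grown in DMEM/10% FBS with 1 mg·mL⁻¹ G418) were treated for 3 days with a range of concentrations. HCV RNA was measured by RT-qPCR and normalized to cellular gapdh mRNA. Values are mean ± SD of three independent experiments, each in triplicate.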

[3] = biological target: T2, Nuclear factor erythroid 2-related factor 2 (Homo sapiens) (UniProt Q16236); experiment: Induction of Nrf2-mediated ARE transactivation in human Ava5 cells transfected with p2xARE-Luc after 3 days; type: cell-based
T2 sequence (whole entry): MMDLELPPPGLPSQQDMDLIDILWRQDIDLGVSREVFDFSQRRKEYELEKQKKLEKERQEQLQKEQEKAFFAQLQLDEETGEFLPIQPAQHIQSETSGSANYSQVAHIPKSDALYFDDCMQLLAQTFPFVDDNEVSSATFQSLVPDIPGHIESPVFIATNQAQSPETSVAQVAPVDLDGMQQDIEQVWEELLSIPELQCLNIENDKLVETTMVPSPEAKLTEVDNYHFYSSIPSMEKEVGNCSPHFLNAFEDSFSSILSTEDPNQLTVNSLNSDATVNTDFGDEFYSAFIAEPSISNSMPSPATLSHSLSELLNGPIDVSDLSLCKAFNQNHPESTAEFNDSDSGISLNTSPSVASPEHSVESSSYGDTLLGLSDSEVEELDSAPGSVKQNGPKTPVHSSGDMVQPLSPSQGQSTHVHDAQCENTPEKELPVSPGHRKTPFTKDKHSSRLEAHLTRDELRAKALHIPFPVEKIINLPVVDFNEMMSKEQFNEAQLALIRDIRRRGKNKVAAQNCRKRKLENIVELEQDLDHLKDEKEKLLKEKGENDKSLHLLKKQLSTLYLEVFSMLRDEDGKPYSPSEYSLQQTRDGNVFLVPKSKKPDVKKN
Procedure, shortened: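 Ava5 cells were transfected with the p2xARE-Luc reporter (ARE-driven firefly luciferase), treated for 3 days, and luciferase was measured in lysates. Normalization was to co-transfected pCMV-SEAP. Mean ± SD of three independent experiments.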

[4] = biological target: T3, Transcription regulator protein BACH1 (Homo sapiens) (UniProt O14867); experiment: Reduction of bach-1 translocation into nucleus of human Ava5 cells after 3 days by Western blot method
T3 sequence (whole entry): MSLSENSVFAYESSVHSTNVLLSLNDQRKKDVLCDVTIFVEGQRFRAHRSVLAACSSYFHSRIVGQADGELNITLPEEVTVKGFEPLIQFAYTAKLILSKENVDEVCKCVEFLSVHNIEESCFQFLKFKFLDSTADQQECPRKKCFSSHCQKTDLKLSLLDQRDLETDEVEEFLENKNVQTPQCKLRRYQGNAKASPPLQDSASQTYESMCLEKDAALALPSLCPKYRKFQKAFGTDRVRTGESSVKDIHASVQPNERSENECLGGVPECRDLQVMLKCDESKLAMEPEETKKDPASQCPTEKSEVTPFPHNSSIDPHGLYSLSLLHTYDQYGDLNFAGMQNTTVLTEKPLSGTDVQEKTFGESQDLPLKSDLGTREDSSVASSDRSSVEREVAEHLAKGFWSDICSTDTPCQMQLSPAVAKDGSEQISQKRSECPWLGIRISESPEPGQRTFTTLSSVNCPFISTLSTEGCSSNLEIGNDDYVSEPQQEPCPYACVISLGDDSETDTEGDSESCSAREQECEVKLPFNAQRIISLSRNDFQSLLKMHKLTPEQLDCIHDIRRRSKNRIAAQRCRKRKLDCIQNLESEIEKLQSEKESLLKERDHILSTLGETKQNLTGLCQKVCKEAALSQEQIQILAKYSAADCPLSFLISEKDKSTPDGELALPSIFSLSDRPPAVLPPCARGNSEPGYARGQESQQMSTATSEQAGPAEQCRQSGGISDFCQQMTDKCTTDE

[5] = Induction of HO1 (unknown origin) promoter activity expressed in human Ava5 cells transfected with pHO-1-Luc after 3 days; type: cell-based
Procedure, shortened: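 Ava5 cells were transfected with 0.5 µg pHO-1-Luc, with pCMV-SEAP (0.1 µg) co-transfected for normalization. Cells were then treated at various concentrations for 3 days, and luciferase was read in lysates. Mean ± SD of three independent experiments.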

Homo sapiens [6] = organism: Homo sapiens; experiment: Effect on Nrf2 protein expression in human Ava5 cells at 0.5 to 1 uM after 3 days by Western blot method; type: functional, cell-based
Procedure, shortened: (§2)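 Ava5 cells were treated for 3 days at the indicated concentrations. Whole-cell lysates were immunoblotted with anti-Nrf2, anti-Keap-1, anti-bach1 and anti-GAPDH.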

[7] = biological target: T1, Heme oxygenase 1 (Homo sapiens); experiment: Induction of HO-1-mediated ISRE promoter activity in human Ava5 cells transfected with pISRE-Luc after 3 days; type: cell-based
Procedure, shortened: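 Ava5 cells carrying pISRE-Luc (ISRE-driven firefly luciferase) were treated for 3 days at increasing concentrations. Luciferase activity was read in cell lysates, normalized to co-transfected pCMV-SEAP.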

Homo sapiens [8] = organism: Homo sapiens; experiment: Effect on Keap-1 protein expression in human Ava5 cells at 0.5 to 1 uM after 3 days by Western blot method; type: functional, cell-based; procedure, shortened: as §2
Homo sapiens [9] = organism: Homo sapiens; experiment: Downregulation of bach-1 protein expression in human Ava5 cells after 3 days by Western blot method; type: functional, cell-based; procedure, shortened: as §2
[10] = biological target: T1, Heme oxygenase 1 (Homo sapiens); experiment: Induction of HO-1-mediated IFN-alpha-17 mRNA expression in human Ava5 cells after 3 days by RT-qPCR method; type: cell-based; procedure, shortened: as §1

Activity [2]: Dose-dependent effect | pIC50 (Hepatitis C virus; Ava5, 72 h): 6.09 | Activity [3]: Dose-dependent effect | Activity [4]: Dose-dependent effect | Activity [7]: Dose-dependent effect | Activity [10]: Dose-dependent effect
SMILES: COc1ccc(Nc2cc3oc(-c4ccco4)nc3c3ccccc23)cc1
selectivity ratio [1]: 229 | inhibition (Hepatitis C virus; Hepacivirus hominis): Dose-dependent effect | Activity [5]: Dose-dependent effect | Activity (Homo sapiens [6]): inactive | Activity (Homo sapiens [8]): inactive | Activity (Homo sapiens [9]): Dose-dependent effect
